The subject of data set [1] is Mus musculus. The data set is described as follows: In vivo antibacterial activity against Escherichia coli after following oral administration. The data set is classed as functional. Conditions: read-out: PD50. In short, it runs like this: (§1)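 Acute lethal systemic infection in female Charles River CD-1 mice. Compound given orally or subcutaneously. Potency expressed as median protective dose (PD50, mg/kg), the dose preventing death in 50% of animals.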

For data set [2], the system named is Mus musculus. The data set is described as follows: In vivo antibacterial activity against Streptococcus pyogenes after following oral administration. The data set is classed as functional. To be noted: read-out: PD50. An outline of the steps:
as §1

The subject of a further data set is Providencia rettgeri. The data set is described as follows: Minimum inhibitory concentration against M1771 strain of Providencia rettgeri. Type of data set: functional. In short, it runs like this: (§2)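 Tested by microtitration against a panel of 10 Gram-positive and Gram-negative organisms. MIC is reported in μg/mL.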
Data set [3] relates to Staphylococcus aureus. The data set is described as follows: Minimum inhibitory concentration against Staphylococcus aureus H 228. Type of data set: functional. An outline of the steps:
as §2

Data set [4] is described as follows: The no effect dose (NED) for phototoxicity in mouse. The data set is classed as organism-based. To be noted: in vivo, read-out: NED. An outline of the steps: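 Female CD-1 mice were depilated and dosed orally, with five animals per dose plus controls. After each dose the mice were exposed to UVA for 3 h. This was repeated daily for 4 days. Any redness or erythema relative to control was scored positive. The value is the highest dose producing no effect, in mg/kg.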

For a further data set, the system named is Streptococcus pyogenes. The data set is described as follows: Minimum inhibitory concentration against Streptococcus pyogenes C203. Type of data set: functional. An outline of the steps: as §2
The next data set concerns Klebsiella pneumoniae. The data set is described as follows: Minimum inhibitory concentration against Klebsiella pneumoniae MGH-2. Type of data set: functional. In short, it runs like this: as §2
The test system of the next data set is Enterococcus faecalis. The data set is described as follows: Minimum inhibitory concentration against Streptococcus faecalis MGH-2. Type of data set: functional. An outline of the steps: as §2
The subject of a further data set is Streptococcus pneumoniae. The data set is described as follows: Minimum inhibitory concentration tested against Streptococcus pneumoniae SV-1. Type of data set: functional. In short, it runs like this: as §2
Another data set deals with V79. Briefly: Clonogenic cytotoxicity against Hamster V-79 cells. Type of data set: cell-based. Conditions: Cricetulus griseus.
In data set [5] the test system is Staphylococcus aureus. The data set is described as follows: Minimum inhibitory concentration against Staphylococcus aureus UC-76. The data set is classed as functional. An outline of the steps: as §2
The test system of data set [6] is Mus musculus. The data set is described as follows: In vivo antibacterial activity against Escherichia coli after following subcutaneous administration. Type of data set: functional. To be noted: sc, read-out: PD50. An outline of the steps:
as §1

The subject of data set [7] is Mus musculus. The data set is described as follows: In vivo antibacterial activity against Streptococcus pyogenes after following subcutaneous administration. Type of data set: functional. To be noted: sc, read-out: PD50. In short, it runs like this: as §1
Another data set relates to Pseudomonas aeruginosa. The data set is described as follows: Minimum inhibitory concentration against U1-18 cell line from Pseudomonas aeruginosa. Type of data set: functional. In short, it runs like this:
as §2

Another data set has as its system Enterobacter cloacae. The data set is described as follows: Minimum inhibitory concentration against Enterobacter cloacae MA 2646. Type of data set: functional.
A further data set concerns Escherichia coli. Briefly: Minimum inhibitory concentration against Escherichia coli Vogel. The data set is classed as functional. In short, it runs like this: as §2

Converted amounts (≈) assume the structure as drawn.

A word on the IC50: it is the midpoint of a concentration-inhibition curve. Read a high IC50 as lower potency.

As to `C[C@H](N)C1CCN(c2nc3c(cc2F)c(=O)c(C(=O)O)cn3C2CC2)C1` (stereo partly drawn), the ED50 was 6 mg/kg in the data set with Mus musculus [1], 14 mg/kg in the data set on Mus musculus [2], 1 mg/kg in the data set on Mus musculus [6] and 2 mg/kg in the data set on Mus musculus [7]. For the same compound, the MIC against Providencia rettgeri was found to be 0.4 µg/mL (≈ 1.11 µM); against Staphylococcus aureus [3] it was 0.05 µg/mL (≈ 0.139 µM); with Streptococcus pyogenes, 0.013 µg/mL (≈ 0.0361 µM); in the data set on Klebsiella pneumoniae, 0.1 µg/mL (≈ 0.277 µM); in the data set with Enterococcus faecalis, 0.05 µg/mL (≈ 0.139 µM); in the data set on Streptococcus pneumoniae, 0.006 µg/mL (≈ 0.0166 µM). The MIC in the data set on Staphylococcus aureus [5] was determined as 0.006 µg/mL (≈ 0.0166 µM); in the data set with Pseudomonas aeruginosa, 0.8 µg/mL (≈ 2.22 µM); with Enterobacter cloacae, 0.05 µg/mL (≈ 0.139 µM); against Escherichia coli it was 0.05 µg/mL (≈ 0.139 µM). The NOAEL in [4] is 67 mg/kg. In the data set on V79, this compound displayed an IC50 of 100 µg/mL (≈ 277 µM).
As for `CC(C)(N)[C@@H]1CCN(c2nc3c(cc2F)c(=O)c(C(=O)O)cn3C2CC2)C1.Cl`, the ED50 is 5 mg/kg in the data set with Mus musculus [1], 4 mg/kg with Mus musculus [2], 1 mg/kg with Mus musculus [6] and 1 mg/kg with Mus musculus [7]. Also, the MIC came to 0.4 µg/mL in the data set with Providencia rettgeri; 0.1 µg/mL against Staphylococcus aureus [3]; 0.013 µg/mL with Streptococcus pyogenes; 0.2 µg/mL in the data set on Klebsiella pneumoniae; 0.05 µg/mL against Enterococcus faecalis; 0.006 µg/mL in the data set with Streptococcus pneumoniae. In addition, the MIC against Staphylococcus aureus [5] was found to be 0.003 µg/mL; in the data set with Pseudomonas aeruginosa, 1.6 µg/mL; against Enterobacter cloacae, 0.1 µg/mL; in the data set with Escherichia coli, 0.05 µg/mL. Further, in data set [4], the NOAEL came to 73 mg/kg. Besides, in the data set on V79, the IC50 came to 130 µg/mL.
`CC(C)(N)[C@H]1CCN(c2nc3c(cc2F)c(=O)c(C(=O)O)cn3C2CC2)C1.Cl`: the ED50 in the data set on Mus musculus [1] amounted to 10 mg/kg; in the data set on Mus musculus [2], 32 mg/kg; in the data set with Mus musculus [6] it was 3 mg/kg; with Mus musculus [7], 6 mg/kg. Besides, the MIC in the data set with Providencia rettgeri amounted to 0.8 µg/mL; against Staphylococcus aureus [3] it was 0.1 µg/mL; against Streptococcus pyogenes, 0.1 µg/mL; in the data set on Klebsiella pneumoniae it was 0.4 µg/mL; against Enterococcus faecalis, 0.1 µg/mL; against Streptococcus pneumoniae, 0.05 µg/mL. The MIC against Staphylococcus aureus [5] stood at 0.025 µg/mL; with Pseudomonas aeruginosa, 3.1 µg/mL; with Enterobacter cloacae, 0.2 µg/mL; in the data set with Escherichia coli, 0.2 µg/mL. In addition, in data set [4], the NOAEL was 55 mg/kg.
Turning to `C[C@@H](N)C1CCN(c2nc3c(cc2F)c(=O)c(C(=O)O)cn3C2CC2)C1` (stereo partly drawn), the ED50 is 2 mg/kg in the data set on Mus musculus [1], 3 mg/kg in the data set on Mus musculus [2], 0.4 mg/kg in the data set on Mus musculus [6] and 1 mg/kg in the data set on Mus musculus [7]. The MIC against Providencia rettgeri was found to be 0.1 µg/mL (≈ 0.277 µM); in the data set on Staphylococcus aureus [3], 0.025 µg/mL (≈ 0.0694 µM); against Streptococcus pyogenes it was 0.013 µg/mL (≈ 0.0361 µM); with Klebsiella pneumoniae, 0.05 µg/mL (≈ 0.139 µM); in the data set on Enterococcus faecalis, 0.013 µg/mL (≈ 0.0361 µM); against Streptococcus pneumoniae, 0.003 µg/mL (≈ 0.00832 µM). Besides, the MIC with Staphylococcus aureus [5] was determined as 0.003 µg/mL (≈ 0.00832 µM); with Pseudomonas aeruginosa it was 0.4 µg/mL (≈ 1.11 µM); against Enterobacter cloacae, 0.05 µg/mL (≈ 0.139 µM); against Escherichia coli, 0.025 µg/mL (≈ 0.0694 µM). For the same compound, the NOAEL in data set [4] came to 30 mg/kg. The same compound had an IC50 in the data set with V79 of 33 µg/mL (≈ 91.6 µM).

Values taken from ChEMBL document CHEMBL1127665, “Synthesis and antibacterial activity of new quinolones containing a 7-[3-(1-amino-1-methylethyl)-1-pyrrolidinyl] moiety. Gram-positive agents with excellent oral activity and low side-effect potential” (J Med Chem, 1994).
